Source: publication PMC4240344 (Bioconjugate Chemistry, 2014)

Columns and labels:
[1] = system: integrin αvβ3/αvβ5 in xenografted U87MG glioma and human colon cancer tissues; assay: Tumor tissue staining: blocking and RGD-specificity experiments; conditions: 100 μM; for Staining of tumor tissues (RGD specificity): xenografted U87MG glioma and human colon cancer tissues, same conditions
How it was run: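 Sections were frozen, acetone-fixed U87MG xenograft slices (5 μm) or deparaffinized, rehydrated human colon cancer slides. They were blocked with 10% goat serum (30 min, 37 °C), then incubated with 100 μM test compound for 1 h at RT, with or without 10 mM c(RGDfK)2 as blocker. After three PBS washes and DAPI mounting, ≥15 random fields per section were scored. Fluorescent area was given as % of total, mean ± standard deviation.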

[2] = system: integrin αvβ3/αvβ5 in xenografted U87MG glioma tissues; parameters: species or system human; conditions: xenografted U87MG glioma slices, 1 h incubation, tested at 0.1-100 μM
How it was run: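 U87MG xenografts were snap-frozen in OCT and cut into 5 μm slices. Slices were fixed in ice-cold acetone for 10 min and air-dried for 20 min, then incubated for 1 h with test compound at 0.1, 1.0, 10, 20, 50 or 100 μM. After three PBS washes and DAPI mounting, images were taken at 200× with equal exposure. Fluorescent area was given as % of total area against concentration.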

[3] = system: integrin αvβ3/αvβ5 in human carcinoma tissues; assay: Tumor tissue staining, concentration dependence, human carcinoma tissues
How it was run: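 Human colon, squamous cell lung and gastric carcinoma slices (5 μm) were deparaffinized in xylene and rehydrated through graded alcohols. They were stained for 1 h with test compound at […], PBS-washed three times and mounted with DAPI medium. Images at 200× with equal exposure and equal brightness/contrast adjustment. Positive staining area was expressed as % of total area and plotted against concentration.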

[4] = system: integrin αvβ3/αvβ5 in xenografted U87MG glioma tissues; parameters: species or system human; conditions: peptide 100 μM, antibody 2.5 μg/mL, 5-120 min
How it was run: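 Frozen 5 μm slices of U87MG xenograft were fixed in ice-cold acetone for 10 min and air-dried at RT. They were incubated with 100 μM test compound at RT for 5, 15, 30, 60, 90 or 120 min, PBS-washed three times and mounted with DAPI medium. The antibody arm used 10% goat serum (30 min, 37 °C), then rabbit anti-integrin β3 (2.5 μg/mL) for the same times, then Cy3 goat anti-rabbit (1:100, 1 h). Images at 200× with equal exposure; positive area as % of total plotted against time.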

[5] = system: integrin αvβ3/αvβ5 in human carcinoma tissues; assay: Tumor tissue staining kinetics, time dependence, human carcinoma tissues; conditions: 50 μM, 5-90 min

Row | Substance | Staining of tumor tissues (RGD specificity) [1] | Concentration range in which tissues were well stained [2] [µM] | Minimal concentration for positive staining of colon carcinoma ([3]; human colon carcinoma slices, 1 h incubation, tested at 1-50 μM) [µM] | Staining of gastric carcinoma tissue ([3]; human gastric carcinoma tissue, 1-50 μM) | Concentration needed to achieve adequate fluorescence staining ([3]; human squamous cell lung cancer tissues, 1 h incubation) [µM] | Incubation time to achieve maximal fluorescent intensity [4] [min] | Incubation time for positive staining of colon cancer tissues [5] [min] | Staining of xenografted U87MG glioma tissues in the absence of blocker ([1]; 1 h, room temperature)
1 | FITC-E[c(RGDfK)]2 (bicyclic or more) [FITC-RGD2] | positively stained |  |  |  |  |  |  | 
2 | FITC-Glu[cyclo[Arg-Gly-Asp-D-Phe-Lys(SAA-PEG2-(1,2,3-triazole)-1-yl-4-methylamide)]]2 (bicyclic or more) [FITC-Galacto-RGD2] | positively stained | 10 to 100 | ~5 | little staining | > 25 | ≤ 30 | ≤ 15 | successfully stained
3 | FITC-PEG4-E[PEG4-c(RGDfK)]2 (bicyclic or more) [FITC-3P-RGD2] | positively stained |  |  |  |  |  |  | 
